Publication PMC8760560 (iScience, 2021)

How the values were obtained:
[1] = test system: cADPR-evoked Ca^2+ release; test: cADPR-evoked Ca2+ release in sea urchin egg homogenate; assay type: biochemical, Strongylocentrotus purpuratus; conditions: for mode of inhibition of cADPR action: cADPR concentration-response curves at increasing inhibitor concentrations; for inhibition of cADPR-evoked Ca2+ signals: primary screen, 6 min preincubation
Method in brief: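 Primary screen in S. purpuratus egg homogenate, loaded with Ca2+ and 3 μM fluo-3 at 17°C and diluted stepwise to 1.25% over 3 h. Fluo-3 was read at ex 485/em 525 nm. Library compounds at 25 μM final were preincubated for 6 min (35 cycles), then cADPR 300 nM final was added. Screens ran in singlicate or duplicate, with Z' calculated from vehicle and cADPR responses.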

[2] = test system: NAADP-evoked Ca^2+ release; conditions: data from a recent screen against NAADP action; ref Gunaratne et al., 2018; cited from earlier work
[3] = biological target: RyR1 (Sus scrofa, UniProt P16960); test: [3H]-ryanodine binding to skeletal SR vesicles; parameters: species or system porcine
Chain of RyR1 (P16960 whole entry): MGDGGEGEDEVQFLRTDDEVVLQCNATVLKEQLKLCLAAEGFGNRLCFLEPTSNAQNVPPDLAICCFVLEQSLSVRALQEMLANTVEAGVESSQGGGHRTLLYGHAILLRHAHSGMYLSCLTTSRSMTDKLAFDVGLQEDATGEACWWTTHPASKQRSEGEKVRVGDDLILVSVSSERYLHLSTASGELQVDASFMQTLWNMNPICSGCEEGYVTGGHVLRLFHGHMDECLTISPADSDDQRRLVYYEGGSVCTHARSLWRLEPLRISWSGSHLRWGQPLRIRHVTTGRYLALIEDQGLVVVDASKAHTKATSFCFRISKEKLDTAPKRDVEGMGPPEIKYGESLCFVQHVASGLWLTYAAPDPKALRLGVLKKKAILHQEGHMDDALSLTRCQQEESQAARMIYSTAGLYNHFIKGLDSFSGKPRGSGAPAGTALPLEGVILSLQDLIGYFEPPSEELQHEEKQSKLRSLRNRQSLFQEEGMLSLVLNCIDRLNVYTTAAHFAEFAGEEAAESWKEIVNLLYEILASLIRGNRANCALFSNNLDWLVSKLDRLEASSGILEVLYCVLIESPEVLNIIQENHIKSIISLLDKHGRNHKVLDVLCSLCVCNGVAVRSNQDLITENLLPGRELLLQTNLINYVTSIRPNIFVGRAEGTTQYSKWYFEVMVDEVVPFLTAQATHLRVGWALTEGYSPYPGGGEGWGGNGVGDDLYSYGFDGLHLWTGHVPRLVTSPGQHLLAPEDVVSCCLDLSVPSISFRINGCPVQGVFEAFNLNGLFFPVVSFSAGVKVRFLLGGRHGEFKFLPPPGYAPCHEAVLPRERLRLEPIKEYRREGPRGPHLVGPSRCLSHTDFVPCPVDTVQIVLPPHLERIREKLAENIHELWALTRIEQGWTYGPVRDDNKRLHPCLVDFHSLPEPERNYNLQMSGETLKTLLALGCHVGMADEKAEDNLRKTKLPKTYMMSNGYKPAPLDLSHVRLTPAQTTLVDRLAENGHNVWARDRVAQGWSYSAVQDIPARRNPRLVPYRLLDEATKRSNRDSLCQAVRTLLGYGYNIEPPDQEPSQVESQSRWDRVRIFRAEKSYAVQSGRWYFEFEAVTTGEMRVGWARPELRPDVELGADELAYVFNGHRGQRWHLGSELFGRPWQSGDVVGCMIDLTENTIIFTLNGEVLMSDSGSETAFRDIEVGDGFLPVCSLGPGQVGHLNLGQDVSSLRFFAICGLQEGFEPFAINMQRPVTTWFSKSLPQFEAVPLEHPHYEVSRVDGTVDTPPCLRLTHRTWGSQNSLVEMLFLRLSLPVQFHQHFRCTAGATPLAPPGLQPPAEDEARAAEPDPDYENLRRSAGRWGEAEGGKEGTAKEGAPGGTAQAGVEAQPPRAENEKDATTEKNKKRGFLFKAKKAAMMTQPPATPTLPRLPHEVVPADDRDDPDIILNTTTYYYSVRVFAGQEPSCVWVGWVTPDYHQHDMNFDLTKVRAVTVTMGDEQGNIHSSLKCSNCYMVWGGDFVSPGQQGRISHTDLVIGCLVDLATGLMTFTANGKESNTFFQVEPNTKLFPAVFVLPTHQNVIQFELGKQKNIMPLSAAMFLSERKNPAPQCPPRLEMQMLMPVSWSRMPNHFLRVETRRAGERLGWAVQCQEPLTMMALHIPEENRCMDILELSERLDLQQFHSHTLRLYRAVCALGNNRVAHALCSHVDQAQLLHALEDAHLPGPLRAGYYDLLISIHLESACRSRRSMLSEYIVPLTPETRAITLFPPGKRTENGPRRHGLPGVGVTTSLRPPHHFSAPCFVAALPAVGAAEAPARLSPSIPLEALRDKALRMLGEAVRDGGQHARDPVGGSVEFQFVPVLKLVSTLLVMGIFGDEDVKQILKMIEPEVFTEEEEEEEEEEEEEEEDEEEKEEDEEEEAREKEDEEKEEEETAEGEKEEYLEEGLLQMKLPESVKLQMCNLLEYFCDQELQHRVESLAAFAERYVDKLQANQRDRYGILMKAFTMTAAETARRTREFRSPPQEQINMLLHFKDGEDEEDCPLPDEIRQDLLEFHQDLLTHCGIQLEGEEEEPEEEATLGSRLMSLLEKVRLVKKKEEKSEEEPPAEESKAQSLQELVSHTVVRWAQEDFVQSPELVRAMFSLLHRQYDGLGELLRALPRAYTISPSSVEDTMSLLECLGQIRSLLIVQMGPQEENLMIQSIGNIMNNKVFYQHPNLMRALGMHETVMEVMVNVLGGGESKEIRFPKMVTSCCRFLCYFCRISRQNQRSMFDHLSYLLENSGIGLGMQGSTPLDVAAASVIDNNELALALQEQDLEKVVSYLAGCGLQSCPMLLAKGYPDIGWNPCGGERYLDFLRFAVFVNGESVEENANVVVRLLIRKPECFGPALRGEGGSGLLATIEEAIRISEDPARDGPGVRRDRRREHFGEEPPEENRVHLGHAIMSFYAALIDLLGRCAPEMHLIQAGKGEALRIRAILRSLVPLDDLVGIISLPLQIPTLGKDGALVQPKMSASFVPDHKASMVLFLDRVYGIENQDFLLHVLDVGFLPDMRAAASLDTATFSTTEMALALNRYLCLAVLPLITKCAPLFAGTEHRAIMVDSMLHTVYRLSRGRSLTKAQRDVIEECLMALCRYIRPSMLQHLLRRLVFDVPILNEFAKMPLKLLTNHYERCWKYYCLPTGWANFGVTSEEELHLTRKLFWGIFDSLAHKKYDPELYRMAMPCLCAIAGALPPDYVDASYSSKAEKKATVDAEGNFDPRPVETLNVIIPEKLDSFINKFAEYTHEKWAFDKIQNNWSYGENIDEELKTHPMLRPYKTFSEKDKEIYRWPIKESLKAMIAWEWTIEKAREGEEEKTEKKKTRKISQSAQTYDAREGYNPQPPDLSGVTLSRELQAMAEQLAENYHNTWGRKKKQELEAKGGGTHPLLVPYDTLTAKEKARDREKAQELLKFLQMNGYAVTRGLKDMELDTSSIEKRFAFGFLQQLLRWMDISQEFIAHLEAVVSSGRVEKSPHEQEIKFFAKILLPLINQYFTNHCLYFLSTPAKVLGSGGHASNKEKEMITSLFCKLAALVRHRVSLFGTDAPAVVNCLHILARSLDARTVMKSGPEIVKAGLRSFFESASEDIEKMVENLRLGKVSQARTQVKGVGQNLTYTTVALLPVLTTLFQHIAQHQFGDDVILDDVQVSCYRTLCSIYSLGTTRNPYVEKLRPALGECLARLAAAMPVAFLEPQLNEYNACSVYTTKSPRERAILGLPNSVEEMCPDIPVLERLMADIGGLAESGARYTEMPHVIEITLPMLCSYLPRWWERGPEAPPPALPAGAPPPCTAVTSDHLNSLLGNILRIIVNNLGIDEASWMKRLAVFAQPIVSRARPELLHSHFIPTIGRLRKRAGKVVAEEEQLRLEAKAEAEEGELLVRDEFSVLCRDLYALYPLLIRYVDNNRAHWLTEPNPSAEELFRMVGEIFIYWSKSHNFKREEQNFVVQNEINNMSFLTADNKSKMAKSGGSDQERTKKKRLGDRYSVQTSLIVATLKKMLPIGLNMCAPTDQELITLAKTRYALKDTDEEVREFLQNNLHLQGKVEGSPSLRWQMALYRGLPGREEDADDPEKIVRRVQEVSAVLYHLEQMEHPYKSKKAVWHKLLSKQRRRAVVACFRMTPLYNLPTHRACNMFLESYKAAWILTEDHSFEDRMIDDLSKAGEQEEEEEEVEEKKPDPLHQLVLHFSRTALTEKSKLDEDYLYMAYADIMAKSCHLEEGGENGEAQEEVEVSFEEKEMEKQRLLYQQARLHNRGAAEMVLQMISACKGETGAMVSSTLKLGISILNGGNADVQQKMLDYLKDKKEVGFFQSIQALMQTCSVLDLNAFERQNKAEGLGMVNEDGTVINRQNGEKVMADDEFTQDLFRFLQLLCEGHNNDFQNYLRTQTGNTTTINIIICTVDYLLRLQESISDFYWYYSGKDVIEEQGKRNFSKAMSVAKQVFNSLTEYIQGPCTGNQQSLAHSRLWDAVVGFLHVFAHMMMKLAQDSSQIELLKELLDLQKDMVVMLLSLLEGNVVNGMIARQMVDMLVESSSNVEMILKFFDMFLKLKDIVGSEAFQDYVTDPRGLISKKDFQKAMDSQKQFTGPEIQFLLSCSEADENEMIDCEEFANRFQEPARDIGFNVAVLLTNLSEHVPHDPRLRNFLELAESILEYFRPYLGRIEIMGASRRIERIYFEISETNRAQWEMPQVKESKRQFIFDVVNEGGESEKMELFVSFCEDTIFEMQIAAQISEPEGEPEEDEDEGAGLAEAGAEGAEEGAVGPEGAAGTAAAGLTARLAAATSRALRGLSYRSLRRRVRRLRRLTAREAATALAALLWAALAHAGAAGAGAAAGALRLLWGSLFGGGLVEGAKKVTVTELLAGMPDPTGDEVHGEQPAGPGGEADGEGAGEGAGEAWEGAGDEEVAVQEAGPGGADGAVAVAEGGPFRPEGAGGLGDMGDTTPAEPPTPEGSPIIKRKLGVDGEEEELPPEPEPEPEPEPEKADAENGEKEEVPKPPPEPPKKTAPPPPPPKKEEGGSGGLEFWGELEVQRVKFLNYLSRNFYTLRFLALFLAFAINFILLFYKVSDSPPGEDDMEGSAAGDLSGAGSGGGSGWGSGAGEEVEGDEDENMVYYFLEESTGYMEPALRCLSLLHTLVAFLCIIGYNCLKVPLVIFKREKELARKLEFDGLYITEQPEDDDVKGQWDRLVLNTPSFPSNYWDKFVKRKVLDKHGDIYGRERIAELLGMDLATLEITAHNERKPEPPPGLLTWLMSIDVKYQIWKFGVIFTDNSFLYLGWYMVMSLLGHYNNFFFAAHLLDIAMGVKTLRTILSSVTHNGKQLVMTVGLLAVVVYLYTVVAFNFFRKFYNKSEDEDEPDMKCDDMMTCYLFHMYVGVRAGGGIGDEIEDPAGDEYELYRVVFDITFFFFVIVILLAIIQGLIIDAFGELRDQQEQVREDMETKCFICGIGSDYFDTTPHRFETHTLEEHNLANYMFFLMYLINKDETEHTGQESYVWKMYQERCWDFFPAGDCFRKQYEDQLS
Method in brief: (§1)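 Porcine SR vesicles, skeletal (1 mg/mL, 10 nM [3H]-ryanodine) and cardiac (3 mg/mL, 7.5 nM [3H]-ryanodine), were incubated for 3 h at 37°C with test compound or 0.02% DMSO. The pH 7.0 K-PIPES buffer contained 150 mM KCl, 0.1 μM calmodulin, GSH, DTT, 1 mM EGTA and CaCl2 giving 100 nM or 30 μM free Ca2+. Non-specific binding was defined with 40 μM unlabeled ryanodine. Bound ligand was filtered and counted by scintillation, and expressed relative to DMSO. Three SR batches, triplicates.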

[4] = biological target: RyR2 (Sus scrofa, UniProt A0A5G2R1W3); test: [3H]-ryanodine binding to cardiac SR vesicles; parameters: species or system porcine
Method in brief: as §1

[5] = test system: mouse embryonic stem (ES) cells; conditions: 100 μM; ref Wei et al., 2012; cited from earlier work
[6] = test system: IP3-evoked Ca^2+ release; test: IP3-evoked Ca2+ release in sea urchin egg homogenate; assay type: biochemical, Strongylocentrotus purpuratus; conditions: IP3 500 nM; at concentrations completely inhibiting cADPR-evoked signals
[7] = test system: U2OS cells; test: cADPR microinjection into single U2OS cells expressing GCaMP-6M; assay type: cell-based, human; conditions: 5 μM preincubation; cADPR 30 μM pipette concentration
Method in brief: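 U2OS cells were transfected with GCaMP-6M two days prior, seeded on collagen dishes and perfused with Ca2+-free HBSS. Cells in 5 μM test compound or 0.05% DMSO were microinjected with intracellular buffer (110 mM KCl, 10 mM NaCl, 20 mM HEPES, pH 7.2) containing vehicle or cADPR, giving about 300 nM intracellular. Spinning-disk imaging (ex 488 nm) gave peak ΔF/F0 and area under curve. Data from three independent experiments, mean ± stdev.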

[8] = test system: cADPR-sensitive Ca^2+ stores; assay type: biochemical, Strongylocentrotus purpuratus; conditions: ≤100μM
[9] = test system: RyRs (caffeine-evoked Ca^2+ release); test: caffeine-evoked Ca2+ release in sea urchin egg homogenate; assay type: biochemical, Strongylocentrotus purpuratus; conditions: caffeine 15 mM
Method in brief: (§2)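 Fluo-3-loaded S. purpuratus egg homogenate (1.25%, pH 7.2 intracellular-like medium, 17°C loading) was preincubated with increasing test compound concentrations. Release was then evoked by cADPR 300 nM, caffeine 15 mM or ryanodine 100 μM, with fluorescence read at ex 485/em 525 nm. Concentration-response data came from three independent biological experiments with four technical replicates each.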

[10] = test system: human induced pluripotent stem cells (iPSCs); test: cardiomyocyte differentiation of induced pluripotent stem cells; assay type: cell-based; conditions: 1 μM for 5 days, versus control cultures
Method in brief: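 Human iPSCs derived from dermal fibroblasts were grown on Matrigel in mTeSR1 and differentiated by Wnt modulation (CHIR, then 5 μM IWP-4 at day 3). From day 0 they received 1 μM test compound (from a 10 mM DMSO stock) or DMSO for 23 h or 5 days. Troponin T-positive cells per Hoechst-stained nuclei were counted at day 8 or 15. Western blot troponin T was normalized to GAPDH as % vehicle. Three independent experiments, mean ± stdev.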

[11] = test system: RyRs (ryanodine-evoked Ca^2+ release); test: ryanodine-evoked Ca2+ release in sea urchin egg homogenate; assay type: biochemical, Strongylocentrotus purpuratus; conditions: ryanodine 100 μM
Method in brief: as §2

[12] = test system: NAADP-evoked Ca^2+ release; test: NAADP-evoked Ca2+ release in sea urchin egg homogenate; assay type: biochemical, Strongylocentrotus purpuratus; conditions: NAADP 200 nM; at concentrations completely inhibiting cADPR-evoked signals

N=c1c2cc(Br)n3c2ncn1[C@@H]1O[C@H](COP(=O)(O)OP(=O)(O)OC[C@H]2O[C@@H]3C(O)[C@H]2O)C(O)C1O (some centres unmarked) [8-Br-7-deaza-cADPR]
mode of inhibition of cADPR action [1]: competitive inhibitors

NC(=S)c1ccc[n+]([C@@H]2O[C@H](COP(=O)([O-])OP(=O)(O)OC[C@H]3O[C@@H](n4cnc5c(N)ncnc54)[C@H](OP(=O)(O)O)[C@@H]3O)[C@@H](O)[C@H]2O)c1 [thio-NADP]
effect on NAADP-evoked Ca2+ responses in screen [2]: selectively desensitized

N=c1c2ncn3c2ncn1[C@@H]1O[C@H](COP(=O)(O)OP(=O)(O)OC[C@H]2O[C@@H]3[C@H](O)[C@@H]2O)[C@@H](O)[C@H]1O [cADPR, cyclic adenosine 5′-diphosphate ribose]
effect on [3H]-ryanodine binding ([3]; contracting 30 μM free Ca2+): did not elicit any effects
effect on [3H]-ryanodine binding ([3]; relaxed 100 nM free Ca2+): did not elicit any effects
effect on [3H]-ryanodine binding ([4]; contracting 30 μM free Ca2+): did not elicit any effects
effect on [3H]-ryanodine binding ([4]; relaxed 100 nM free Ca2+): did not elicit any effects

COC(=O)C1=C(C)NC(C)=C(C(=O)OC)C1c1ccccc1[N+](=O)[O-] [nifedipine, dimethyl 2,6-dimethyl-4-(2-nitrophenyl)-1,4-dihydropyridine-3,5-dicarboxylate]
inhibition of cADPR-evoked Ca2+ signals ([1]; 25 μM): ~3%

8-Br-cADPR
effect on generation of cardiomyocytes [5]: promoted the generation of cardiomyocytes

CNc1ccc2oc(C[C@H]3O[C@@]4(CC[C@H]3C)O[C@H]([C@H](C)C(=O)c3ccc[nH]3)[C@H](C)C[C@H]4C)nc2c1C(=O)O [A23187]
effect on NAADP-evoked Ca2+ responses in screen [2]: inhibited
effect on cADPR-evoked Ca2+ responses in primary screen ([1]; 25 μM, positive control): inhibited

COCCOC(=O)C1=C(C)NC(C)=C(C(=O)OC(C)C)C1c1cccc([N+](=O)[O-])c1 (centres unmarked) [nimodipine, 3-O-(2-methoxyethyl) 5-O-propan-2-yl 2,6-dimethyl-4-(3-nitrophenyl)-1,4-dihydropyridine-3,5-dicarboxylate]
inhibition of cADPR-evoked Ca2+ signals ([1]; 25 μM): ~5%

CC1=C(C(=O)OC2CCCCC2)C(c2ccc([N+](=O)[O-])cc2)C2=C(CC(C)(C)CC2=O)N1 (centres unmarked) [FLI-06, cyclohexyl 2,7,7-trimethyl-4-(4-nitrophenyl)-5-oxo-1,4,5,6,7,8-hexahydroquinoline-3-carboxylate]
effect on [3H]-ryanodine binding ([3]; contracting 30 μM free Ca2+): inhibited
effect on [3H]-ryanodine binding ([3]; relaxed 100 nM free Ca2+): inhibited
effect on [3H]-ryanodine binding ([4]; contracting 30 μM free Ca2+): inhibited
effect on [3H]-ryanodine binding ([4]; relaxed 100 nM free Ca2+): inhibited
effect on IP3-evoked Ca2+ release [6]: did not impact
effect on cADPR-evoked Ca2+ signals ([1]; cADPR 300 nM): blocked
mode of inhibition of cADPR action [1]: non-competitive inhibition
IC50 ([1]; read-out: IC50, inhibition of cADPR-evoked Ca2+ release, sea urchin egg homogenate, cADPR 300 nM): 260 ± 23 nM
effect on cADPR-evoked Ca2+ transient [7]: reduced
intrinsic agonist activity (Ca2+ elevation without cADPR) [8]: did not result from any intrinsic agonist activity
effect on caffeine-evoked Ca2+ release [9]: blocked
contraction phenotype [10]: earlier contraction phenotype
expression of cardiomyocyte-specific troponin T [10]: enhanced expression
effect on ryanodine-evoked Ca2+ release [11]: blocked
effect on NAADP-evoked Ca2+ release [12]: did not impact
